Results as given in ChEMBL document CHEMBL5120861, “Short peptide pharmacophores developed from protein phosphatase-1 disrupting peptides (PDPs)” (Bioorg Med Chem, 2022).
pEC50, pIC50, pKd: −log10 of the molar value.

Assays:
[1] = Disruption of PP1 holoenzyme (unknown origin) interaction with protein inhibitor 2 assessed as increase in PP1 phosphatase activity by measuring increase in fluorescence using DiFMUP as substrate enzyme preincubated with I2 for ten mins followed by compound treatment for 20 mins followed by substrate addition by fluorescence based analysis; design: species or system Homo sapiens
Homo sapiens = species: Homo sapiens; experiment: Binding affinity to PP1 (unknown origin) assessed as change in entropy at compound to protein molar ratio of 1:1 by isothermal titration calorimetry assay
Outline: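 PP1 dialyzed into 20 mM TrisCl pH 7.4, 200 mM NaCl, 1 mM TCEP, precipitate removed, 19.16 μM (0.72 mg/ml) in the cell. Compound 500 μM in last dialysis buffer, injected 1.8 μl every 2 min at 25°C. Data corrected for dilution heat and fitted for stoichiometry, Kd, ΔH, ΔS.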

[2] = Binding affinity to PP1 (unknown origin) assessed as dissociation constant at compound to protein molar ratio of 1:1 by isothermal titration calorimetry assay; design: species or system Homo sapiens
Outline: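 PP1 dialysed into 20 mM TrisCl pH 7.4, 200 mM NaCl, 1 mM TCEP; precipitate removed, protein concentrated to 19.16 μM (0.72 mg/ml) in cell. Peptide dissolved in final dialysis buffer (also the reference), 500 μM in syringe, 1.8 μl injections every 2 min at 25°C. Data corrected for dilution heat and fitted for Kd and stoichiometry.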

[3] = Binding affinity to PP1 (unknown origin) assessed as binding to RVxF binding site of PP1 by competing with PDP incubated for 60 mins in presence of biotin-PDP2 by ALPHA assay; design: species or system Homo sapiens
Outline: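 His-tagged PP1 200 nM with biotin-PDP2 67 nM in 50 mM TrisCl pH 7.5, 150 mM NaCl, 0.05% Tween 20, 1 mM MnCl2, 0.1% BSA; serial dilutions starting from 10 mM, 60 min rt; then streptavidin-donor and anti-His-acceptor beads at 5 μg/ml final, 90 min rt in dark; excitation 680 nm, emission 570 nm. Non-specific control used 22 nM GST(His-Biotin) instead.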

## CC(C)[C@H](NC(=O)[C@H](CCCNC(=N)N)NC(=O)[C@@H](N)CCCCN)C(=O)N[C@@H](Cc1cnc[nH]1)C(=O)N[C@@H](Cc1ccccc1)C(N)=O
[1]
  pEC50: 6.22
Homo sapiens
  deltaS: 3.94 cal/mol/deg
[2]
  pKd: 5.68
[3]
  pIC50: 3.91
